Measurements: ChEMBL document CHEMBL1125327, “Conformationally restricted deltorphin analogues” (J Med Chem, 1992)
pIC50, pKi: −log10 of the molar value. Positions of bridges follow the written chain, without caps; N, C: chain ends. Non-standard residues stand in square brackets, D forms with d. Residues, ends and D or L forms follow the SMILES beside them. Tic = O=C(O)[C@@H]1Cc2ccccc2CN1; Aic = NC1(C(=O)O)Cc2ccccc2C1; Nle = CCCC[C@H](N)C(=O)O

Columns and labels:
[1] = target: T1, Delta-type opioid receptor (Mus musculus, UniProt P32300); test: (§1) Inhibition of electrically evoked contractions in mouse vas deferens; assay type: functional
T1 sequence (P32300 whole entry): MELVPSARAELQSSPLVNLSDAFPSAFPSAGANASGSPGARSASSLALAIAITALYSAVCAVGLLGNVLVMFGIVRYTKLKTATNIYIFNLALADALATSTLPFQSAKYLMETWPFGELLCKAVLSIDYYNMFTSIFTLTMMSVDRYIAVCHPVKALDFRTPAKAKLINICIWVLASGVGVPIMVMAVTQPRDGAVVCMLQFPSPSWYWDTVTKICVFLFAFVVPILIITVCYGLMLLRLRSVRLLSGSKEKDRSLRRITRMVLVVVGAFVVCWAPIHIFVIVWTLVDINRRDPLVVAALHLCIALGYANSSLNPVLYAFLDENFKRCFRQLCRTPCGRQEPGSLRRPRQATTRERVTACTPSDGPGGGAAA

Mu-type opioid receptor [2] = target: T2, Mu-type opioid receptor (Rattus norvegicus, UniProt P33535); test: Inhibition of [3H]- ]DAMGO binding to mu receptor from rat brain membrane
T2 sequence (P33535 whole entry): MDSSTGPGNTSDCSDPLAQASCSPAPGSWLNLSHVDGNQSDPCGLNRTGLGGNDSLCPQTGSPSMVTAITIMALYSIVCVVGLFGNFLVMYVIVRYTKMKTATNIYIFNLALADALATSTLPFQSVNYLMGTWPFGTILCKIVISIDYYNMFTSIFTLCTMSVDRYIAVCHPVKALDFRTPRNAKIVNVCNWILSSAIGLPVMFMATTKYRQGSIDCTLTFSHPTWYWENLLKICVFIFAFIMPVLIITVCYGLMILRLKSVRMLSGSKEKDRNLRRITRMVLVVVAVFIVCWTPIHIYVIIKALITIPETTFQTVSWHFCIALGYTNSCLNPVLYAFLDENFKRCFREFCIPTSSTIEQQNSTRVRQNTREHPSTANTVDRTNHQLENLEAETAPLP
Summary of the method: (§2)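 Displacement of 0.72 nM [3H]DAMGO from rat brain membranes; 2 h incubation at 0 °C. IC50 read from log dose–displacement curves; Ki calculated by Cheng–Prusoff equation using Kd 1.3 nM for [3H]DAMGO.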

Mu-type opioid receptor [3] = target: Mu-type opioid receptor (Cavia porcellus, UniProt P97266); test: Inhibition of electrically evoked contractions in Guinea pig ileum; assay type: functional, tissue-based
Mu-type opioid receptor (Cavia porcellus, UniProt P97266), sequence (P97266 whole entry): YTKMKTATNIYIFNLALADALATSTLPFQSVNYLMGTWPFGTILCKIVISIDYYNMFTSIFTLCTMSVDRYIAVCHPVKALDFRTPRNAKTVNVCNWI
Summary of the method: (§3)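 Isolated guinea pig ileum or mouse vas deferens, electrically stimulated; agonist IC50 taken as inhibition of evoked contractions from log dose–response curves. A [Leu5]enkephalin standard curve was run on each preparation and test IC50 values normalised to it. Antagonist Ke derived from IC50 ratio with and without a fixed antagonist concentration.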

[4] = target: T3, Delta-type opioid receptor (Rattus norvegicus, UniProt P33533); test: Inhibition of [3H]- ]DSLET binding to delta receptor from rat brain membrane
T3 sequence (P33533 whole entry): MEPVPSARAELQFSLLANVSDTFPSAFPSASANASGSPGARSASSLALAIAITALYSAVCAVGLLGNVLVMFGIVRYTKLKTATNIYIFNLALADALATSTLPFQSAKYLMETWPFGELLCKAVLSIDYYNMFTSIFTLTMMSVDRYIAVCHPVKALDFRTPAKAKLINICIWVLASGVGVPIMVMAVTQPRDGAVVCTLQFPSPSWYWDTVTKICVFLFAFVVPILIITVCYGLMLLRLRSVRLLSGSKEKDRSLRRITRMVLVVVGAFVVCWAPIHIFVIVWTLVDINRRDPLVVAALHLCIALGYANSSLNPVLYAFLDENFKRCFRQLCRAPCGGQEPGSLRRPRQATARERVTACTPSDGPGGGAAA
Summary of the method: (§4)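 Displacement of 0.78 nM [3H]DSLET from rat brain membrane preparations, incubated 2 h at 0 °C. IC50 from log dose–displacement curves, converted to Ki via Cheng–Prusoff with a [3H]DSLET Kd of 2.6 nM.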

Mu-type opioid receptor [5] = target: T2, Mu-type opioid receptor; test: (§5) Inhibition of [3H]- ]DAMGO binding to Opioid receptor mu 1 from rat brain membrane; summary of the method: as §2
[6] = target: T3, Delta-type opioid receptor; test: Inhibition of [3H]- ]DSLET binding to Opioid receptor delta 1 from rat brain membrane; summary of the method: as §4
Mu-type opioid receptor [7] = target: T2, Mu-type opioid receptor; test: Inhibition of [3H]- ]DAMGO binding to opioid receptor mu from rat brain membrane
[8] = target: T3, Delta-type opioid receptor; test: Inhibition of [3H]- ]DSLET binding to opioid receptor delta from rat brain membrane; summary of the method: as §4
Mu-type opioid receptor [9] = target: T2, Mu-type opioid receptor; test: as §5; summary of the method: as §2; remark: listed apart in the source
[10] = target: T1, Delta-type opioid receptor; test: as §1; assay type: functional; summary of the method: as §3; remark: listed apart in the source

Compound | pIC50 [1] | pKi (Mu-type opioid receptor [2]) | pIC50 (Mu-type opioid receptor [3]) | pKi [4] | pKi (Mu-type opioid receptor [5]) | pKi [6] | pKi (Mu-type opioid receptor [7]) | pKi [8] | pKi (Mu-type opioid receptor [9]) | pIC50 [10]
CSCC[C@H](NC(=O)[C@H](CC(C)C)NC(=O)[C@H](Cc1cnc[nH]1)NC(=O)[C@H](Cc1ccccc1)NC(=O)[C@@H](CCSC)NC(=O)[C@@H](N)Cc1ccc(O)cc1)C(=O)N[C@@H](CC(=O)O)C(N)=O (stereo in doubt; 12) [DELTORPHIN A] | 9.16 | 6.38 | 6.55 | 8.67 | – | – | – | – | – | –
CC(C)[C@@H]1NC(=O)[C@@H](NC(=O)[C@H](Cc2ccccc2)NC(=O)[C@@H](C)NC(=O)[C@@H](N)Cc2ccc(O)cc2)CC(=O)NCCC[C@@H](C(N)=O)NC(=O)[C@H](C(C)C)NC1=O | 7.04 | 6.47 | 6.60 | 6.25 | – | – | – | – | – | –
CC(C)[C@H](NC(=O)[C@H](CC(=O)O)NC(=O)[C@H](Cc1ccccc1)NC(=O)[C@@H]1Cc2ccccc2CN1C(=O)[C@@H](N)Cc1ccc(O)cc1)C(=O)N[C@H](C(=O)NCC(N)=O)C(C)C (H-Y[Tic]FDVVG-NH2) | 7.64 | – | < 4.19 | – | 5.03 | 8.19 | – | – | – | –
CC(C)[C@H](NC(=O)[C@H](CC(=O)O)NC(=O)C1(NC(=O)[C@@H](C)NC(=O)[C@@H](N)Cc2ccc(O)cc2)CCc2ccccc2C1)C(=O)N[C@H](C(=O)NCC(N)=O)C(C)C (stereo in doubt; 3) | 9.79 | – | 5.86 | – | – | – | 5.85 | 8.19 | – | –
CC(C)[C@H](NC(=O)[C@H](CC(=O)O)NC(=O)C1(NC(=O)[C@@H](C)NC(=O)[C@@H](N)Cc2ccc(O)cc2)CCc2ccccc2C1)C(=O)N[C@H](C(=O)NCC(N)=O)C(C)C (stereo in doubt; 2) | 9.94 | – | 5.74 | – | 6.17 | 8.27 | – | – | – | –
CC(C)[C@H](NC(=O)[C@H](CC(=O)O)NC(=O)[C@@H](Cc1ccccc1)NC(=O)[C@@H](C)NC(=O)[C@@H](N)Cc1ccc(O)cc1)C(=O)N[C@H](C(=O)NCC(N)=O)C(C)C | – | – | 4.92 | – | 5.06 | 7.17 | – | – | – | –
CC(C)[C@H](NC(=O)[C@@H]1CCC(=O)NCCCC[C@@H](NC(=O)[C@@H](N)Cc2ccc(O)cc2)C(=O)N[C@@H](Cc2ccccc2)C(=O)N1)C(=O)N[C@H](C(=O)NCC(N)=O)C(C)C | 9.33 | 7.76 | 6.99 | 8.44 | – | – | – | – | – | –
CC(C)[C@@H]1NC(=O)[C@H](CC(=O)O)NC(=O)[C@H](Cc2ccccc2)NC(=O)[C@H](NC(=O)[C@@H](N)Cc2ccc(O)cc2)CCCCNC(=O)CC[C@@H](C(N)=O)NC(=O)[C@H](C(C)C)NC1=O | 7.76 | 6.05 | 6.42 | 6.61 | – | – | – | – | – | –
CC(C)[C@H](NC(=O)[C@H](CC(=O)O)NC(=O)C1(NC(=O)[C@@H](C)NC(=O)[C@@H](N)Cc2ccc(O)cc2)Cc2ccccc2C1)C(=O)N[C@H](C(=O)NCC(N)=O)C(C)C (H-Y[dA][Aic]DVVG-NH2) | 10.10 | – | 6.54 | – | 6.68 | 8.30 | – | – | – | –
CC(C)[C@H](NC(=O)[C@H](CC(=O)O)NC(=O)[C@H](Cc1ccccc1)NC(=O)[C@@H](C)NC(=O)[C@@H](N)Cc1ccc(O)cc1)C(=O)N[C@H](C(=O)NCC(N)=O)C(C)C [DELTORPHIN C] | – | – | 6.07 | – | – | – | 6.58 | 8.84 | – | –
CC(C)[C@@H]1NC(=O)[C@@H](NC(=O)[C@H](Cc2ccccc2)NC(=O)CNC(=O)[C@@H](N)Cc2ccc(O)cc2)CCC(=O)NCCCC[C@@H](C(N)=O)NC(=O)[C@H](C(C)C)NC1=O (H-YGFEVVK-NH2; lactam 4-7) | 6.04 | 6.02 | 5.41 | 6.14 | – | – | – | – | – | –
CSCC[C@H](NC(=O)[C@H](CC(C)C)NC(=O)[C@H](Cc1cnc[nH]1)NC(=O)[C@H](Cc1ccccc1)NC(=O)[C@@H](CCSC)NC(=O)[C@@H](N)Cc1ccc(O)cc1)C(=O)N[C@@H](CC(=O)O)C(N)=O (stereo in doubt; 7) [DELTORPHIN A] | 7.01 | 6.84 | 5.35 | 6.54 | – | – | – | – | – | –
CCCC[C@H](NC(=O)[C@H](CC(C)C)NC(=O)[C@H](Cc1ccccc1)NC(=O)[C@H](Cc1ccccc1)NC(=O)[C@@H]1Cc2ccccc2CN1C(=O)[C@@H](N)Cc1ccc(O)cc1)C(=O)N[C@@H](CC(=O)O)C(N)=O (H-Y[Tic]FFL[Nle]D-NH2) | < 5.00 | – | < 5.00 | – | 5.38 | 8.08 | – | – | – | –
CC(C)[C@H](NC(=O)[C@H](CC(=O)O)NC(=O)[C@@H]1Cc2ccccc2CN1C(=O)[C@@H](C)NC(=O)[C@@H](N)Cc1ccc(O)cc1)C(=O)N[C@H](C(=O)NCC(N)=O)C(C)C (H-Y[dA][Tic]DVVG-NH2) | 6.32 | – | 4.84 | – | 4.82 | – | – | – | 5.30 | –
CCCC[C@H](NC(=O)[C@H](CC(C)C)NC(=O)[C@H](Cc1cnc[nH]1)NC(=O)[C@H](Cc1ccccc1)NC(=O)[C@@H](CCCC)NC(=O)[C@@H](N)Cc1ccc(O)cc1)C(=O)N[C@@H](CC(=O)O)C(N)=O | – | 6.93 | 6.62 | 9.18 | – | – | – | – | – | 9.15
